Columns and labels:
[1] = target: T1, Tyrosine-protein kinase Lyn (Homo sapiens, UniProt P07948); assay: Inhibition of Lyn A using ATP preincubated with compound for 5 mins measured after 10 mins
[2] = target: Fibroblast growth factor receptor 1 (Homo sapiens, UniProt P11362); assay: Inhibition of FGFR1 using ATP preincubated with compound for 5 mins measured after 10 mins
[3] = target: Cytoplasmic tyrosine-protein kinase BMX (Homo sapiens, UniProt P51813); assay: Inhibition of BMX using ATP measured after 10 mins
BT-474 = assay: Growth inhibition of human BT474 cells overexpressing HER2 gene after 5 days; assay type: functional; details: BT-474, 120 h
[4] = target: Mitogen-activated protein kinase kinase kinase 5 (Homo sapiens, UniProt Q99683); assay: Inhibition of N-terminus FLAG-tagged ASK1 expressed in baculovirus expression system using [gamma-33P]-ATP measured after 60 mins by scintillation counting
[5] = target: Dual specificity protein kinase TTK (Homo sapiens, UniProt P33981); assay: Inhibition of N-terminus FLAG-tagged TTK expressed in baculovirus expression system using [gamma-33P]-ATP measured after 60 mins by scintillation counting
[6] = target: Fibroblast growth factor receptor 3 (Homo sapiens, UniProt P22607); assay: Inhibition of FGFR3 using ATP preincubated with compound for 5 mins measured after 10 mins
[7] = target: Serine/threonine-protein kinase B-raf (Homo sapiens, UniProt P15056); assay: Inhibition of N-terminus FLAG-tagged B-raf expressed in baculovirus expression system using [gamma-33P]-ATP measured after 60 mins by scintillation counting
[8] = target: Dual specificity mitogen-activated protein kinase kinase 5 (Homo sapiens, UniProt Q13163); assay: Inhibition of N-terminus FLAG-tagged MEK5 expressed in baculovirus expression system using [gamma-33P]-ATP measured after 30 mins by scintillation counting
[9] = target: Mast/stem cell growth factor receptor Kit (Homo sapiens, UniProt P10721); assay: Inhibition of c-kit using ATP measured after 20 mins
[10] = target: Platelet-derived growth factor receptor beta (Homo sapiens, UniProt P09619); assay: Inhibition of PDGFRbeta using ATP measured after 60 mins
[11] = target: Mitogen-activated protein kinase 14 (Homo sapiens, UniProt Q16539); assay: Inhibition of N-terminus FLAG-tagged p38alpha expressed in baculovirus expression system using [gamma-33P]-ATP measured after 60 mins by scintillation counting
[12] = target: Dual specificity mitogen-activated protein kinase kinase 1 (Homo sapiens, UniProt Q02750); assay: Inhibition of N-terminus GST -fused MEK1 expressed using baculovirus infection system using [gamma-33P]ATP preincubated with compound for 5 mins measured after 30 mins by scintillation counting
[13] = Metabolic stability in human liver microsomes at 1 umol/L after 20 mins by HPLC analysis; assay type: ADME, Microsome; details: read-out: Stability
[14] = target: Inhibitor of nuclear factor kappa-B kinase subunit beta (Homo sapiens, UniProt O14920); assay: Inhibition of C-terminus FLAG-tagged IKKbeta expressed in baculovirus expression system using [gamma-33P]-ATP measured after 30 mins by scintillation counting
[15] = target: Mitogen-activated protein kinase kinase kinase 1 (Homo sapiens, UniProt Q13233); assay: Inhibition of C-terminus FLAG-tagged MEKK1 expressed in baculovirus expression system using [gamma-33P]-ATP measured after 60 mins by scintillation counting
[16] = target: Platelet-derived growth factor receptor alpha (Homo sapiens, UniProt P16234); assay: Inhibition of PDGFRalpha using ATP measured after 30 mins
[17] = target: Tyrosine-protein kinase ZAP-70 (Homo sapiens, UniProt P43403); assay: Inhibition of ZAP70 using ATP measured after 10 mins
[18] = target: T1, Tyrosine-protein kinase Lyn; assay: Inhibition of Lyn B using ATP preincubated with compound for 5 mins measured after 10 mins
[19] = target: Tyrosine-protein kinase Lck (Homo sapiens, UniProt P06239); assay: Inhibition of LCK using ATP preincubated with compound for 5 mins measured after 30 mins
[20] = target: Mitogen-activated protein kinase 3 (Homo sapiens, UniProt P27361); assay: Inhibition of N-terminus FLAG-tagged Erk1 expressed in baculovirus expression system using [gamma-33P]-ATP measured after 60 mins by scintillation counting
[21] = target: Proto-oncogene tyrosine-protein kinase Src (Homo sapiens, UniProt P12931); assay: Inhibition of Src using ATP preincubated with compound for 5 mins measured after 10 mins
[22] = target: Serine/threonine-protein kinase PLK1 (Homo sapiens, UniProt P53350); assay: Inhibition of N-terminus FLAG-tagged PLK1 expressed in baculovirus expression system using [gamma-33P]-ATP measured after 60 mins by scintillation counting
[23] = Antitumor activity against human 4-1ST cells overexpressing HER2 gene xenografted in nude mouse assessed as tumor growth regression at 50 mg/kg, po BID for 14 days relative to control; assay type: functional
Outline: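 Oral dosing at 50 mg/kg in mice bearing 4-1ST (HER2-overexpressing) tumor xenografts. Efficacy was expressed as tumor/control ratio (T/C). Significance versus control at day 14 was tested by one-tailed Shirley–Williams test.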

[24] = target: Vascular endothelial growth factor receptor 1 (Homo sapiens, UniProt P17948); assay: Inhibition of VEGFR1 using ATP preincubated with compound for 5 mins measured after 5 mins
[25] = target: Glycogen synthase kinase-3 beta (Homo sapiens, UniProt P49841); assay: Inhibition of N-terminus FLAG-tagged GSK3beta expressed in baculovirus expression system using [gamma-33P]-ATP measured after 30 mins by scintillation counting
CYP3A4 = CYP3A4 (Homo sapiens, UniProt P08684); assay: Inhibition of CYP3A4 at 10 uM after 15 mins; assay type: ADME
Angiopoietin-1 receptor = Angiopoietin-1 receptor (Homo sapiens, UniProt Q02763); assay: Inhibition of TIE2 using ATP preincubated with compound for 5 mins measured after 10 mins
[26] = target: Insulin-like growth factor 1 receptor (Homo sapiens, UniProt P08069); assay: Inhibition of IGFR1 using ATP measured after 20 mins
[27] = target: Mitogen-activated protein kinase 8 (Homo sapiens, UniProt P45983); assay: Inhibition of N-terminus FLAG-tagged JNK1 expressed in baculovirus expression system using [gamma-33P]-ATP measured after 60 mins by scintillation counting
[28] = target: Tyrosine-protein kinase CSK (Homo sapiens, UniProt P41240); assay: Inhibition of CSK using ATP preincubated with compound for 5 mins measured after 10 mins
[29] = Metabolic stability in mouse liver microsomes at 1 umol/L after 20 mins by HPLC analysis; assay type: ADME, Microsome; details: read-out: Stability
[30] = target: Hepatocyte growth factor receptor (Homo sapiens, UniProt P08581); assay: Inhibition of c-Met using ATP preincubated with compound for 5 mins measured after 10 mins
[31] = target: Vascular endothelial growth factor receptor 2 (Homo sapiens, UniProt P35968); assay: Inhibition of N-terminus FLAG-tagged VEGFR2 expressed using baculovirus infection system after 10 mins
[32] = target: Receptor tyrosine-protein kinase erbB-4 (Homo sapiens, UniProt Q15303); assay: Inhibition of N-terminus peptide-tagged human recombinant HER4 expressed using baculovirus infection system using [gamma-33P]-ATP preincubated with compound for 5 mins measured after 10 mins by scintillation counting
[33] = target: Receptor tyrosine-protein kinase erbB-2 (Homo sapiens, UniProt P04626); assay: Inhibition of N-terminus peptide-tagged human recombinant HER2 expressed using baculovirus infection system using [gamma-33P]-ATP preincubated with compound for 5 mins measured after 10 mins by scintillation counting
CAL-27 = assay: Antitumor activity against human CAL27 cells overexpressing EGFR gene xenografted in nude mouse assessed as tumor growth regression at 100 mg/kg, po BID for 14 days relative to control; assay type: functional
Outline: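 CAL27 human head and neck cancer (EGFR-overexpressing) xenografts in mice were dosed orally at 100 mg/kg. Efficacy was expressed as tumor/control ratio (T/C) against vehicle control.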

Aurora kinase B = Aurora kinase B (Homo sapiens, UniProt Q96GD4); assay: Inhibition of N-terminal 6xHis tagged Aurora B kinase expressed using baculovirus expression system using [gamma-33P]ATP
Focal adhesion kinase 1 = Focal adhesion kinase 1 (Homo sapiens, UniProt Q05397); assay: Inhibition of FAK using ATP measured after 60 mins
[34] = target: Protein kinase C theta type (Homo sapiens, UniProt Q04759); assay: Inhibition of N-terminus FLAG-tagged PKCtheta expressed in baculovirus expression system using [gamma-33P]-ATP measured after 60 mins by scintillation counting

T1 sequence (P07948 whole entry): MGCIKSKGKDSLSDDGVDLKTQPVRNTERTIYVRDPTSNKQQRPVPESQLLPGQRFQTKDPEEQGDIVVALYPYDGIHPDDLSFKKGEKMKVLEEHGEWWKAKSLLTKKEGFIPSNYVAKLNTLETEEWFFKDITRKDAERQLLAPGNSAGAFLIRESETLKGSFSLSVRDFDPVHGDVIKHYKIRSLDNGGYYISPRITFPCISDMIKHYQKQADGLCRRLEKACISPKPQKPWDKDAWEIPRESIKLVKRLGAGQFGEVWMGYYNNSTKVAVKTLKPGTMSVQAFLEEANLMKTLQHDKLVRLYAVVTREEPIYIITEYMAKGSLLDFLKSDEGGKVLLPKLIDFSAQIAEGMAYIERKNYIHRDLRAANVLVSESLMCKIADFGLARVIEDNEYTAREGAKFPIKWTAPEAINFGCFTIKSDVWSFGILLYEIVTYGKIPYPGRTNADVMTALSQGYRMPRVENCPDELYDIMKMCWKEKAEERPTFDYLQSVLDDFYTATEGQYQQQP
Fibroblast growth factor receptor 1, sequence (P11362 whole entry): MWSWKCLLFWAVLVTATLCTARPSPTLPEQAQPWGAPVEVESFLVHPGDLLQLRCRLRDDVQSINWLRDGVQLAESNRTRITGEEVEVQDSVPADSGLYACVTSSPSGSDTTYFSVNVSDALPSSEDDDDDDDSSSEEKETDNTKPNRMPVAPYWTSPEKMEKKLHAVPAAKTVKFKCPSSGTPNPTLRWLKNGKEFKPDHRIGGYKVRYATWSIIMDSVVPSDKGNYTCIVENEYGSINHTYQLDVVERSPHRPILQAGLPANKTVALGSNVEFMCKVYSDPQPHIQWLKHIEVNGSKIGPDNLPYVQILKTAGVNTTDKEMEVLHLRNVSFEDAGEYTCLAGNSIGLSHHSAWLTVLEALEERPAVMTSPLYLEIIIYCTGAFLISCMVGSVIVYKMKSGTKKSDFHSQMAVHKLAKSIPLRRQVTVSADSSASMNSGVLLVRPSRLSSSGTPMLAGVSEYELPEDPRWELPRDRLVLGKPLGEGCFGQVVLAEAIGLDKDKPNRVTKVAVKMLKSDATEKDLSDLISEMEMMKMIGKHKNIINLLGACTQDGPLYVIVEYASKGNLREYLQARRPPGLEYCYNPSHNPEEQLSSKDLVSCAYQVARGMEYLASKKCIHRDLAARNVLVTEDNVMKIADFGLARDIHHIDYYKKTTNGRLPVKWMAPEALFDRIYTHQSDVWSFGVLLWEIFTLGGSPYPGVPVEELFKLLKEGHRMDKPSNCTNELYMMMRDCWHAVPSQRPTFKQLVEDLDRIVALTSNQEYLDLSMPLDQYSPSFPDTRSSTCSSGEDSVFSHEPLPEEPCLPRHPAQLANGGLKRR
Insulin-like growth factor 1 receptor, sequence (P08069 31-736 limits assumed): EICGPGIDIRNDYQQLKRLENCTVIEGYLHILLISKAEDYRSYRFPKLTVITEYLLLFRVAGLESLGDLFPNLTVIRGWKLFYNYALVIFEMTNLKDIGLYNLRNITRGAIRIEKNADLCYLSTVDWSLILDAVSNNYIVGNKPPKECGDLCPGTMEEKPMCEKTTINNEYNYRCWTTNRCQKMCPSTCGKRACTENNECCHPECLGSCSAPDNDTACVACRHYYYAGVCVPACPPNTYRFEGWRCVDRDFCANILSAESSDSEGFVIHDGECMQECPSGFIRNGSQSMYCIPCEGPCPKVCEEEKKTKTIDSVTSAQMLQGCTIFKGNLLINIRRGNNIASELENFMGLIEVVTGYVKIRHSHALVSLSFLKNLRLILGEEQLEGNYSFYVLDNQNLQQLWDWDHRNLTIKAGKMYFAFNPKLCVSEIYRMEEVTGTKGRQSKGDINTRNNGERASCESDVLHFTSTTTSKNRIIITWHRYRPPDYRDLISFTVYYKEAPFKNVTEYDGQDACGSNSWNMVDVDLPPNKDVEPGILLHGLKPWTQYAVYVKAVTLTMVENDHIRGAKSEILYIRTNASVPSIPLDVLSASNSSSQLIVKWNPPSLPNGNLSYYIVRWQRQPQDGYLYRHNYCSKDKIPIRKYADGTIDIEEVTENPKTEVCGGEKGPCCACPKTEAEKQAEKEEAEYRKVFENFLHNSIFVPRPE
Insulin-like growth factor 1 receptor, sequence (P08069 741-1367 limits assumed): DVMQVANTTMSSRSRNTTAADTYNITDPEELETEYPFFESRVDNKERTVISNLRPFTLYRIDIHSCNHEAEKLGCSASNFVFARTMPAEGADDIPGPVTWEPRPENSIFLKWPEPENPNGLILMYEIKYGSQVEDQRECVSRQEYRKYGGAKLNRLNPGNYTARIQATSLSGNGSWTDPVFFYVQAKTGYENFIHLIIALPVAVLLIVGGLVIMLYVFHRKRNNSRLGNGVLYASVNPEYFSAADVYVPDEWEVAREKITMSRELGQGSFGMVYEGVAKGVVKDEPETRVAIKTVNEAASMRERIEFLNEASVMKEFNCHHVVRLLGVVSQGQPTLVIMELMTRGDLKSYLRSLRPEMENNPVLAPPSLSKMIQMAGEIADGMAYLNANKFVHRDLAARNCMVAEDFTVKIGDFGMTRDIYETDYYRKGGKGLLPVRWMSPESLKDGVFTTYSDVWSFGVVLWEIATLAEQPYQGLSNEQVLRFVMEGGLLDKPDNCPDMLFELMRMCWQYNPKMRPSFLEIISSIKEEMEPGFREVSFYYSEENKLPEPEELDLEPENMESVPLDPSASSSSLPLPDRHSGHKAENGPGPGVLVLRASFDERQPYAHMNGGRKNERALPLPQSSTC
Hepatocyte growth factor receptor, sequence (P08581 whole entry): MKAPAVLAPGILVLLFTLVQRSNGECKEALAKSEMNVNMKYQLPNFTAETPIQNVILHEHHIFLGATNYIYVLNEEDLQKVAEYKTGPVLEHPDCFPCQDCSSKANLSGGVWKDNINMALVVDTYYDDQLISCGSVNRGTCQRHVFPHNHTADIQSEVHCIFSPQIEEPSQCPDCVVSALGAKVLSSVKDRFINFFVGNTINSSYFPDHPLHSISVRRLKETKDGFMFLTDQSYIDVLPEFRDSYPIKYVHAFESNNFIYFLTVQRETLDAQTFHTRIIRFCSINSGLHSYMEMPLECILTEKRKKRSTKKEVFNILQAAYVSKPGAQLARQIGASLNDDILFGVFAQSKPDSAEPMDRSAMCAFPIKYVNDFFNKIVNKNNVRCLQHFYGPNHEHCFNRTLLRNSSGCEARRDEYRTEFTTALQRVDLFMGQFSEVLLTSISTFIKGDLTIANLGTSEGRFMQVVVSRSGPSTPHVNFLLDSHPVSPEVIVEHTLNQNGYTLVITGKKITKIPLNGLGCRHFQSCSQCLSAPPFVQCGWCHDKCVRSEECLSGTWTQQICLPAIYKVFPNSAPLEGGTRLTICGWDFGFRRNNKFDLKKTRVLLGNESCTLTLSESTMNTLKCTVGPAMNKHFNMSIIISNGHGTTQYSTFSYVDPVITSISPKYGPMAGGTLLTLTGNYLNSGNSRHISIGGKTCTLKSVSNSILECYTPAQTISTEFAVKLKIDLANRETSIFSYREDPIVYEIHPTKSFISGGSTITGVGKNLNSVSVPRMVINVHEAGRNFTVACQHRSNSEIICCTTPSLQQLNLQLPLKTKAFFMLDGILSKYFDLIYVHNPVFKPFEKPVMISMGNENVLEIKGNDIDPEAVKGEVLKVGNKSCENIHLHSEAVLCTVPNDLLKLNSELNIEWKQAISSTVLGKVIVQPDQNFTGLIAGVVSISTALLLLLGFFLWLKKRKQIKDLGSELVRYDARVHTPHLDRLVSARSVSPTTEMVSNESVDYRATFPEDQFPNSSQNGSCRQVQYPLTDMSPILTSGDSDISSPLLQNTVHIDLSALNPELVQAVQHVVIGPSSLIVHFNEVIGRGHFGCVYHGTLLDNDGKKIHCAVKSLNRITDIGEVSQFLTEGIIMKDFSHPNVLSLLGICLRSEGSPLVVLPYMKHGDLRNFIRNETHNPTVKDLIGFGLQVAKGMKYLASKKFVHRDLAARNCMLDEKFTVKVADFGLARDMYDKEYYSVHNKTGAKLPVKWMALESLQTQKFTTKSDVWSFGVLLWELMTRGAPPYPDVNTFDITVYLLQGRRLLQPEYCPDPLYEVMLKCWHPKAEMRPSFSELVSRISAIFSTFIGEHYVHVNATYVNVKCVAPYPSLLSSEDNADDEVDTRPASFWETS
Tyrosine-protein kinase ZAP-70, sequence (P43403 whole entry): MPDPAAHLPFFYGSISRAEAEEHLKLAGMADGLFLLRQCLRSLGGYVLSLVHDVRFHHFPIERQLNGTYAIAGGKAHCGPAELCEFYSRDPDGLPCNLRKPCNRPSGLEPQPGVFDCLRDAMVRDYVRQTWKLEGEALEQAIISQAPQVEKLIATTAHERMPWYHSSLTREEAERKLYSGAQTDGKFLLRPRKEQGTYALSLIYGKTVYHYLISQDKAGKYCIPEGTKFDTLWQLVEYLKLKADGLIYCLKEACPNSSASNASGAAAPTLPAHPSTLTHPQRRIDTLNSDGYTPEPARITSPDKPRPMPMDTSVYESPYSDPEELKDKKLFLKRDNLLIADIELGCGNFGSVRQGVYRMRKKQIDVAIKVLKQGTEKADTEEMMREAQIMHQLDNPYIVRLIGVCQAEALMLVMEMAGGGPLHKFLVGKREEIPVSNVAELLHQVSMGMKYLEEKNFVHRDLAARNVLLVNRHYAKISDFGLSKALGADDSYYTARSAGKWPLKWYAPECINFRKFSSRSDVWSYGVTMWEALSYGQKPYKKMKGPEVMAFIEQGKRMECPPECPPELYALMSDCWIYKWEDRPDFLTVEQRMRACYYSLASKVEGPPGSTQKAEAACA
Dual specificity mitogen-activated protein kinase kinase 1, sequence (Q02750 whole entry, the tested form may be a part): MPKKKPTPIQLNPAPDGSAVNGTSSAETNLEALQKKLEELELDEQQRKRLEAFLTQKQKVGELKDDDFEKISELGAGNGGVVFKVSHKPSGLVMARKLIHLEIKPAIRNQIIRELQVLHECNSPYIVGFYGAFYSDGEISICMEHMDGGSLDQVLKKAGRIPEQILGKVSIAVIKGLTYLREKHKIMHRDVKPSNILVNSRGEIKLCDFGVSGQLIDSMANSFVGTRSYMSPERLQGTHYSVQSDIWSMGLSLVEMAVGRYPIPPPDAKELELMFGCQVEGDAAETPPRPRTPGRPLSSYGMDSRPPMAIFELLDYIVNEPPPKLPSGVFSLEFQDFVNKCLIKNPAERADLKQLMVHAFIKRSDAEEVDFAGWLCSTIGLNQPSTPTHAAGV

IC50 [1]: 7.1 µM
IC50 [2]: > 10 µM
IC50 [3]: > 10 µM
GI50 (BT-474): 2 nM
IC50 [4]: > 10 µM
IC50 [5]: > 10 µM
IC50 [6]: > 10 µM
IC50 [7]: > 10 µM
IC50 [8]: > 10 µM
IC50 [9]: > 10 µM
IC50 [10]: > 10 µM
IC50 [11]: > 10 µM
IC50 [12]: 2100 nM
microsomal CLint at 1 µM [13]: 88 µL/min/mg
IC50 [14]: > 10 µM
IC50 [15]: > 10 µM
IC50 [16]: > 10 µM
IC50 [17]: > 10 µM
IC50 [18]: 3 µM
IC50 [19]: 1700 nM
IC50 [20]: > 10 µM
IC50 [21]: 8.4 µM
IC50 [22]: > 10 µM
IC50 [24]: > 10 µM
IC50 [25]: > 10 µM
inhibition at 0.25 h, 10 µM (CYP3A4): 21.2%
IC50 (Angiopoietin-1 receptor): 3.2 µM
IC50 [26]: > 10 µM
IC50 [27]: > 10 µM
IC50 [28]: 3.9 µM
microsomal CLint at 1 µM [29]: 77 µL/min/mg
IC50 [30]: 1800 nM
IC50 [31]: > 10 µM
IC50 [32]: 79 nM
IC50 [33]: 0.98 nM
IC50 (Aurora kinase B): > 10 µM
IC50 (Focal adhesion kinase 1): > 10 µM
IC50 [34]: > 10 µM
SMILES: CC(C)(N)C(=O)NCCn1ccc2ncnc(Nc3ccc(Oc4cccc5sncc45)c(Cl)c3)c21
T/C [23]: -23%
T/C (CAL-27): -30%
